Legend:
[1] = Partition coefficient was measured by the shake flask method at pH 7.4.; format: physicochemical; settings: octanol/water
Method in brief: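 Log P determined by shake-flask partitioning at pH 7.4.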

[2] = target: T1, Sterol O-acyltransferase 1 (Rattus norvegicus, UniProt O70536); test: Compound was evaluated for the Acyl coenzyme A:cholesterol acyltransferase inhibition using microsomes isolated from the livers of cholesterol fed rats; design: species or system Liver
T1 sequence (O70536 whole entry): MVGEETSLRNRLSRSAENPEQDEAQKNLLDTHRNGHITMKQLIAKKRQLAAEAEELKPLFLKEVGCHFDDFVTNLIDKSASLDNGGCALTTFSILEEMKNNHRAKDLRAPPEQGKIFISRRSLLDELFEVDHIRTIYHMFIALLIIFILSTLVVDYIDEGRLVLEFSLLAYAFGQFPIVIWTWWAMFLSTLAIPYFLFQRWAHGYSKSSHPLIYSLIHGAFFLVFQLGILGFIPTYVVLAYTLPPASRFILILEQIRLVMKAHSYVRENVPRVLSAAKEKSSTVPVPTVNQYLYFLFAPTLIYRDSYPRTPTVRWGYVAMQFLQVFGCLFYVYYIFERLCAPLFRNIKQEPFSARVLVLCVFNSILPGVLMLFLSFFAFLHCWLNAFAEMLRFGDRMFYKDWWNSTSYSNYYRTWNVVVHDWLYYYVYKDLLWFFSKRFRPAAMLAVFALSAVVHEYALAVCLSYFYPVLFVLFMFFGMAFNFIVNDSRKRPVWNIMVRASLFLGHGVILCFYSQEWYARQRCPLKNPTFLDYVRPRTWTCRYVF
Method in brief: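 Liver microsomes prepared from cholesterol-fed rats used as ACAT source. IC50 determined from four drug concentrations per assay, in four separate assays, and reported as the mean.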

Caco-2 = test: Activity of compound in an intestine model using Caco-2 cells; format: functional, cell-based; settings: Homo sapiens, Caco-2, Intestine
Method in brief: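 CaCo-2 intestinal cells incubated with radiolabeled oleic acid in the presence of test agent; ACAT activity in intact cells read as oleate incorporation into cholesteryl esters, with triglyceride and phospholipid incorporation also followed up to 100 µM. IC50 averaged over three separate experiments.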

Rattus norvegicus [3] = test: […] activity in rats at a dose of 1 mg/kg of compound was determined; format: functional
Method in brief: (§1)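 Acute model in rats: one dose given, then ad libitum overnight feeding of chow supplemented with peanut oil (5.5%), cholesterol (1.5%) and cholic acid (0.5%). Plasma cholesterol measured; n = 5/group; mean ± SEM; percent change relative to PCC-fed controls. ED50 is the dose that lowers plasma cholesterol by 50%.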

Rattus norvegicus [4] = test: […] activity in rats at a dose of 10 mg/kg was determined; format: functional; method in brief: as §1
Rattus norvegicus [5] = test: […] activity in rats at a dose of 3 mg/kg of compound was determined; format: functional; method in brief: as §1
Rattus norvegicus [6] = test: […] activity in rats at a dose of 30 mg/kg was determined; format: functional; method in brief: as §1
Rattus norvegicus [7] = test: Anti hypercholesterolemic activity in rats at a dose of 0.3 mg/kg of compound was determined; format: functional; method in brief: as §1
Rattus norvegicus [8] = species on record: Rattus norvegicus; test: Dose required to lower the plasma cholesterol by 50% in rats was determined; format: functional; method in brief: as §1
Rattus norvegicus [9] = test: Chronic effect on preestablished dyslipidemia in rats for HDL-C at 0.3 mg/kg of compound was determined; format: functional
Method in brief: (§2)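 Plasma total cholesterol measured; HDL-C separated by dextran sulfate precipitation of whole plasma, nonHDL-C derived. n = 5/group, mean ± SEM, % change versus PCC-fed controls; chow-fed controls included.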

Rattus norvegicus [10] = test: Chronic effect on preestablished dyslipidemia in rats for HDL-C at 10 […] of compound was determined; format: functional; method in brief: as §2
Rattus norvegicus [11] = test: Chronic effect on preestablished dyslipidemia in rats for HDL-C at 1 mg/kg of compound was determined; format: functional; method in brief: as §2
Rattus norvegicus [12] = test: Chronic effect on preestablished dyslipidemia in rats for HDL-C at 30 mg/kg of compound was determined; format: functional; method in brief: as §2
Rattus norvegicus [13] = test: Chronic effect on preestablished dyslipidemia in rats for HDL-C at 3 mg/kg of compound was determined; format: functional; method in brief: as §2
Rattus norvegicus [14] = test: Chronic effect on preestablished dyslipidemia in rats for nonHDL-C at 0.3 mg/kg of compound was determined; format: functional; method in brief: as §2
Rattus norvegicus [15] = test: Chronic effect on preestablished dyslipidemia in rats for nonHDL-C at 10 mg/kg of compound was determined; format: functional; method in brief: as §2
Rattus norvegicus [16] = test: Chronic effect on preestablished dyslipidemia in rats for nonHDL-C at 1 mg/kg of compound was determined; format: functional; method in brief: as §2
Rattus norvegicus [17] = test: Chronic effect on preestablished dyslipidemia in rats for nonHDL-C at 30 mg/kg of compound was determined; format: functional; method in brief: as §2
Rattus norvegicus [18] = test: Chronic effect on preestablished dyslipidemia in rats for nonHDL-C at 3 mg/kg of compound was determined; format: functional; method in brief: as §2
Rattus norvegicus [19] = test: Chronic effect on preestablished dyslipidemia in rats for total cholesterol at 0.3 mg/kg of compound was determined; format: functional; method in brief: as §2
Rattus norvegicus [20] = test: Chronic effect on preestablished dyslipidemia in rats for total cholesterol at 1 mg/kg of compound was determined; format: functional; method in brief: as §2
Rattus norvegicus [21] = test: Chronic effect on preestablished dyslipidemia in rats for total cholesterol at 10 mg/kg of compound was determined; format: functional; method in brief: as §2
Rattus norvegicus [22] = test: Chronic effect on preestablished dyslipidemia in rats for total cholesterol at 3 mg/kg of compound was determined; format: functional; method in brief: as §2
Rattus norvegicus [23] = test: Chronic effect on preestablished dyslipidemia in rats for total cholesterol at 30 mg/kg of compound was determined; format: functional; method in brief: as §2
[24] = target: T1, Sterol O-acyltransferase 1; test: Compound was evaluated for the Acyl coenzyme A:cholesterol acyltransferase inhibition using microsomes isolated from the livers of cholesterol fed rats.; design: species or system Liver
Method in brief: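 Liver microsomes from cholesterol-fed rats served as the ACAT source. IC50 was determined in four separate assays, each using four drug concentrations, and averaged.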

Rattus norvegicus [25] = test: […] activity in rats at a dose of 10 mg/kg of compound was determined; format: functional; method in brief: as §1
Rattus norvegicus [26] = test: […] activity in rats at a dose of 100 mg/kg of compound was determined; format: functional; method in brief: as §1
Rattus norvegicus [27] = test: […] activity in rats at a dose of 30 mg/kg of compound was determined; format: functional; method in brief: as §1
Rattus norvegicus [28] = test: Chronic effect on preestablished dyslipidemia in rats for HDL-C at 100 mg/kg of compound was determined; format: functional; method in brief: as §2
Rattus norvegicus [29] = test: Chronic effect on preestablished dyslipidemia in rats for HDL-C at 10 mg/kg of compound was determined; format: functional; method in brief: as §2
Rattus norvegicus [30] = test: Chronic effect on preestablished dyslipidemia in rats for nonHDL-C at 100 mg/kg of compound was determined; format: functional; method in brief: as §2
Rattus norvegicus [31] = test: Chronic effect on preestablished dyslipidemia in rats for total cholesterol at 100 mg/kg of compound was determined; format: functional; method in brief: as §2

Compound CC(C)c1cccc(C(C)C)c1OC(=O)[N-]S(=O)(=O)Oc1c(C(C)C)cccc1C(C)C.[Na+] has a logD [1] of 2.98, an IC50 [2] of 5300 nM and an IC50 (Caco-2) of 930 nM. It also gave an Activity (Rattus norvegicus [3]) of 98, an Activity (Rattus norvegicus [4]) of 56 and an Activity (Rattus norvegicus [5]) of 78. It also gave an Activity (Rattus norvegicus [6]) of 50, an Activity (Rattus norvegicus [7]) of 142 and an ED50 (Rattus norvegicus [8]) of 1.8 mg/kg. For the same compound, the Effect (Rattus norvegicus [9]) was 11 mg/dL, the Effect (Rattus norvegicus [10]) was 52 mg/dL and the Effect (Rattus norvegicus [11]) was 25 mg/dL. It also gave an Effect (Rattus norvegicus [12]) of 44 mg/dL, an Effect (Rattus norvegicus [13]) of 39 mg/dL and an Effect (Rattus norvegicus [14]) of 192 mg/dL. For the same compound, the Effect (Rattus norvegicus [15]) was 59 mg/dL, the Effect (Rattus norvegicus [16]) was 102 mg/dL and the Effect (Rattus norvegicus [17]) was 47 mg/dL. It also gave an Effect (Rattus norvegicus [18]) of 53 mg/dL, an Effect (Rattus norvegicus [19]) of 204 mg/dL and an Effect (Rattus norvegicus [20]) of 127 mg/dL. It also gave an Effect (Rattus norvegicus [21]) of 111 mg/dL, an Effect (Rattus norvegicus [22]) of 92 mg/dL and an Effect (Rattus norvegicus [23]) of 91 mg/dL.
CCCCCCCN(CCCCCSc1nc(-c2ccccc2)c(-c2ccccc2)[nH]1)C(=O)Nc1ccc(F)cc1F [LECIMIBIDE] gave an IC50 [24] of 18 nM, an Activity (Rattus norvegicus [3]) of 158 and an Activity (Rattus norvegicus [25]) of 77. It also gave an Activity (Rattus norvegicus [26]) of 79, an Activity (Rattus norvegicus [5]) of 122 and an Activity (Rattus norvegicus [27]) of 74. For the same compound, the ED50 (Rattus norvegicus [8]) was 15.2 mg/kg, the Effect (Rattus norvegicus [28]) was 32 mg/dL and the Effect (Rattus norvegicus [29]) was 18 mg/dL. The Effect (Rattus norvegicus [11]) was 10 mg/dL, the Effect (Rattus norvegicus [12]) was 21 mg/dL and the Effect (Rattus norvegicus [13]) was 14 mg/dL. It also gave an Effect (Rattus norvegicus [30]) of 87 mg/dL, an Effect (Rattus norvegicus [15]) of 135 mg/dL and an Effect (Rattus norvegicus [16]) of 234 mg/dL. The Effect (Rattus norvegicus [17]) was 98 mg/dL, the Effect (Rattus norvegicus [18]) was 203 mg/dL and the Effect (Rattus norvegicus [20]) was 244 mg/dL. The Effect (Rattus norvegicus [31]) was 119 mg/dL, the Effect (Rattus norvegicus [21]) was 154 mg/dL and the Effect (Rattus norvegicus [22]) was 217 mg/dL. It also gave an Effect (Rattus norvegicus [23]) of 120 mg/dL.
